# Bioassay records deposited in PubChem by Sanford-Burnham Center for Chemical Genomics.
# This is a sample that favours compounds with a hit; in the whole collection about 1.5% have one here.
# FLuc inh counter = counter-screen for luciferase assay inhibitors: firefly luciferase inhibition; P08659; AID 1006; 1.5% of 200,000 active; inhibition, % at 10 µM; ATPLite firefly luciferase biochemical luminescence, 10 min;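 active = inhibition above about 50% when tested at 10 µM, limit read from the data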
# Target sequence (P08659 whole entry, looked up): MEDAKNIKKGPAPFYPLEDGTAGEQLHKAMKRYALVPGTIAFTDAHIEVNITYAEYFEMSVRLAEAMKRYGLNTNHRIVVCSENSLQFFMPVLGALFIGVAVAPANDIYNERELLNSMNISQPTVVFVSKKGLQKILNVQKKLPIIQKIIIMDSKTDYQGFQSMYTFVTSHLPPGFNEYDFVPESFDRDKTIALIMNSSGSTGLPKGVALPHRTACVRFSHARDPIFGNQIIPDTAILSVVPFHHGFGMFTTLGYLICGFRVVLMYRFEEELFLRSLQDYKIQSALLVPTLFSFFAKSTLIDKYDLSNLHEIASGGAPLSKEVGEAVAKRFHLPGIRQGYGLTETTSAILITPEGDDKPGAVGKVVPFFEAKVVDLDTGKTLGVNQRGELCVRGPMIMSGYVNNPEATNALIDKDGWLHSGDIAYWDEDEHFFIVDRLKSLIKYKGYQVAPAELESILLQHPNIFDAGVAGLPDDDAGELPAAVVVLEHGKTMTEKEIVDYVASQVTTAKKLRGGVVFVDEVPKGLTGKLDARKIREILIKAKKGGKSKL
# PPC-1+TRAIL kill = PPC-1 cancer cell killing with TRAIL present; AID 1443; cell killing (% activity), % at 4 µM or 5 µM; PPC-1 cells + TRAIL, ATPLite viability luminescence; 0.41% of 220,000 active;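 active = cell killing above 50% in the first pass at 4 µM, then a duplicate retest at 5 µM averaging 50% or more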
# C8 TRAIL sens = caspase-8 TRAIL sensitization. NB7+C8 cells + TRAIL, ATPlite viability luminescence. inhibition (viability loss, TRAIL sensitization), % at 10 µM. 1% of 360,000 active. AID 624354;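 active = compounds causing at least 50% loss of cell viability in the single-dose screen, relative to plate controls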
# FLuc act counter = affects firefly luciferase, flagging false hits in luciferase stimulation screens; P08659; ATPlite luciferase biochemical, luminescence, 10 min; 0 = ATP-free wells, 1 = DMSO control; activation factor at 10 µM; 200,000 tested, under 10 active; AID 1027;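 active = luciferase activation factor, scaled between plate controls, of at least 2 with compound at 10 µM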
#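 Material: luciferase plus luciferin reagent, cell-free. Medium: PBS buffer for ATP. Also added: ATP substrate, dispensed from a 10.24 µM working solution in PBS. Doses: test compounds dosed from 2 mM stocks in 100% DMSO. Incubation: 10 min post-reagent at room temperature. Technique: light output (luminescence). Read-out basis: luminescence gain marking luciferase activators.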
# Numbers stand for hits; – = inactive; · = no result given.
SMILES,FLuc inh counter,PPC-1+TRAIL kill,C8 TRAIL sens,FLuc act counter
Cc1nn(C)c(C)c1Nc1ccc(N2C(=O)C3C4C=CC(C4)C3C2=O)cc1[N+](=O)[O-] (centres undefined),–,–,–,–
COCCNc1c(-c2ccc(OC)c(OC)c2)nc2ccc(Cl)cn12,–,·,–,–
O=C(N/N=C/c1ccccn1)c1ccc(Br)cc1,82.3,–,–,–
Cc1csc(SCC(=O)Nc2cccc(S(=O)(=O)N3CCCC3)c2)n1,–,–,–,–
CC(C)(C)c1ccc(-c2cn(-c3ccc(Br)cc3)c3[n+]2CCCS3)cc1,–,–,55,–
CCOC(=O)c1c2c(n(-c3ccc(OC)cc3)c1C)C(=O)C(=O)c1ccccc1-2,·,·,95,·
COc1ccc(N(C(=O)CCl)C(C(=O)NCCc2ccccc2)c2cccs2)cc1Cl (centres undefined),–,89,95,–
NC1=NN=C(c2ccc3c(c2)OCCO3)CS1,78.8,–,–,–
COc1cccc(CNc2nc3cc(-c4ccccc4)sc3c(=O)n2C)c1,·,·,–,·
O=C(O)CSc1ccc2nnc(-c3cccnc3)n2n1,–,–,–,–
COc1ccc(OC)c(S(=O)(=O)Nc2ccc(-c3ccc4nncn4n3)cc2)c1,·,·,66,·
CCOC(=O)c1c2c3c(cccc3n(C)c1=O)C(=O)c1ccccc1-2,·,·,–,·
Cc1cc(C(=O)COC(=O)[C@H](C)NC(=O)c2ccco2)c(C)n1Cc1ccco1,56.2,–,–,–
O=C(/C=C/c1ccc(Br)cc1)c1ccc(NC2=NCCCS2)cc1,–,–,–,–
O=c1c(N2CCOCC2)nsnc1N1CCOCC1,–,–,–,–
COCCn1nnnc1C(CC(C)C)N1CCN(c2nc3ccccc3s2)CC1 (centres undefined),–,–,–,–
CCOc1cc(NC2CS(=O)(=O)CC2O)c(OCC)cc1NC(=O)c1ccccc1 (centres undefined),–,–,51,–
O=c1oc(-c2cccs2)nc2sc3c(c12)CCCCC3,67.3,–,–,–
O=c1c([N+](=O)[O-])cn(Cc2ccccc2)c(=O)n1Cc1ccccc1,·,·,–,·
OCC1OC(n2cnc3c(NCc4ccco4)ncnc32)C(O)C1O (centres undefined),·,·,59,·
COc1ccc(OC)c(NC(=O)N2CCCc3ccccc32)c1,·,·,–,·
COc1ccc(/C=C/C(=O)C2C(=O)C=C(C)OC2=O)cc1O (centres undefined),83,–,–,–
CCOc1ccc(N2CC(C(=O)Nc3cc(Cl)ccc3-n3cncn3)CC2=O)cc1 (centres undefined),·,·,–,·
Cc1ccc(-n2c(C)cc(C(=O)COC(=O)c3ccc[nH]c3=O)c2C)cc1,81,–,61,–
CN(C)c1ncnc2c1ccn2C1OC(CO)C(O)C1O (centres undefined),·,·,78,·
SMILES,FLuc inh counter,PPC-1+TRAIL kill,C8 TRAIL sens,FLuc act counter
COc1ccc(-n2nc(C(=O)NCC(=O)N3CCN(c4ccccc4)CC3)c3ccccc3c2=O)c(OC)c1,·,·,62,·
COc1cc(CNc2ccc(N3CCCC3)cc2)ccc1OCc1ccccc1F,57.0,–,–,–
CCCCN1CC(=O)N2[C@H]3c4ccccc4OC[C@@H]3[C@H](c3ccccc3)[C@]2(C)C1=O,·,·,–,·
CN1CCN(Cc2nc3ccccc3c(=O)n2Cc2nc(-c3cccc([N+](=O)[O-])c3)cs2)CC1,–,–,–,–
CC(=O)c1ccc(N2CCN(C(=O)COc3ccc4ccccc4c3)CC2)cc1,·,·,–,·
CC1=NNC(=O)/C1=C\c1cn(-c2ccccc2)nc1-c1ccccc1,–,–,63,–
Cc1ccc(NC(=O)COC(=O)CNC(=O)C2CCCCC2)cc1S(=O)(=O)N(C)C,·,·,–,·
CNC[C@@H](CC1CCCCC1)NC[C@H](CC(C)C)NCCc1cccc(C(F)(F)F)c1,·,·,92,·
O=C1C(C=Nc2ccccc2)=C(O)c2ccccc21,86,–,50,–
COC(=O)c1ccc(-c2nc3cc(N)ccc3o2)cc1,83,–,56,–
CN(C)CCCN(C(=O)c1ccc(S(=O)(=O)N2CCc3ccccc3C2)cc1)c1nc2c(F)cccc2s1,·,·,–,·
CCC(CC)C(=O)N1c2ccc(F)cc2CCC1C (centres undefined),–,–,–,–
Cc1cccc(/C(N)=N/OC(=O)c2ccc(Cl)cc2Cl)c1,89.9,–,62.3,–
O=C(Nc1ccc(Cl)cc1)/C(=C/c1cccc(O)c1)c1nc2ccccc2s1,–,–,88.0,–
CN(Cc1cnc2nc(N)nc(N)c2n1)c1ccc(C(=O)NC(CCC(=O)O)C(=O)O)cc1C(F)(F)F (centres undefined),·,·,82,·
Cc1ccccc1C(=O)Nc1ccccc1C(=O)N/N=C\c1ccco1,–,–,–,–
Cc1ccc(/C=N/c2sc3c(c2C#N)CCC3)o1,74.1,–,–,–
COc1ccc(NC(=O)N2CCCc3ccccc32)cc1,–,–,–,–
Cc1ccc(NC(=O)c2ccc3c(c2)OCCO3)cc1C,·,·,76.2,·
COc1cccc(C(=O)Nc2ccc(-c3nc4ccccc4o3)c(O)c2)c1,–,–,–,–
Cc1ccccc1OCC(=O)O/N=C(\N)Cc1cccs1,–,·,–,–
O=[N+]([O-])c1c(Nc2ccc(O)cc2)cc(Cl)c2nonc12,·,·,95.8,·
CC(C)(C)c1ccc(C(=O)O/N=C(\N)Cc2cccs2)cc1,·,·,94,·
Cc1ccc(-c2nc(CN(Cc3cnn(C)c3)C(C)C)c(C)o2)o1,–,–,–,–
Oc1[nH]c2ccccc2c1N=Nc1nc2ccccc2s1,54.5,–,–,–
SMILES,FLuc inh counter,PPC-1+TRAIL kill,C8 TRAIL sens,FLuc act counter
O=C(NCc1cccs1)C1CCCN1C(=O)Nc1ccccc1Cl (centres undefined),·,·,–,·
COc1cc(OC)cc(C(=O)Nc2cccc(NC(C)=O)c2)c1,–,–,–,–
COC(=O)c1cccc(NC(=O)/C=C/c2ccc([N+](=O)[O-])cc2)c1,–,–,71,–
C/C(=N\NC(=O)c1ccn(C)n1)c1cccc(NC(=O)c2ccc(C)s2)c1,73.4,–,58.3,–
COc1ccc2sc(N(CCCN(C)C)C(=O)c3ccc(S(=O)(=O)N4CCc5ccccc5C4)cc3)nc2c1,·,·,93.1,·
Cc1cccc(C)c1NC(=O)c1nc(S(=O)(=O)Cc2ccccc2)ncc1Cl,·,·,–,·
COc1cc(/C=N/N=C(/N)c2nonc2N)cc(Br)c1OCc1ccccc1C,–,–,–,–
O=C(Nc1ccccc1C(=O)N/N=C/c1ccco1)c1ccc(Cl)cc1,85,–,–,–
CN1C(=O)C(O)(CC(=O)/C=C\c2ccc3c(c2)OCO3)c2ccccc21 (centres undefined),–,–,–,–
Cc1ccc(S(=O)(=O)NC(=O)Nc2ccc(Cl)cn2)cc1,–,–,–,–
NCCCC(=O)N1c2ccccc2Sc2ccccc21,–,–,–,–
CCn1c(SCC(=O)NCc2ccco2)nc2ccccc2c1=O,–,–,–,–
Cc1cccc(NC(=O)c2ccc3c(c2)OCCO3)c1,·,·,87.0,·
CC(C)c1ccc(Nc2ncccc2C(=O)O)cc1,67,–,–,–
COC(=O)C1(C)NC(c2ccccc2C)C2C(=O)N(c3ccccc3)C(=O)C21 (centres undefined),·,·,–,·
Cc1nc2c(-c3ccccc3)cnn2c(N)c1-c1ccccc1,·,·,83.7,·
Cc1cccc(NC(=O)c2cc(-c3ccc(C)s3)nc3ccccc23)n1,–,–,–,–
Cc1c(Nc2ccc3nonc3c2[N+](=O)[O-])c(=O)n(-c2ccccc2)n1C,–,·,–,–
CCCC(=O)Nc1ccc(-c2nc3cc(C)c(C)cc3o2)c(O)c1,–,–,–,–
CC1(CCc2ccccc2)NC(=O)NC1=O (centres undefined),·,·,–,·
Cc1ccc(NC(=O)Cc2n[nH]c(=S)n2C)cc1,–,–,–,–
Cc1ccc(NC(=S)c2ccc(N(C)C)cc2)cc1,58,–,–,–
CSc1nc(O)c(/C=C2\C=Nc3ccccc32)[nH]1,60,–,–,–
O=c1cc(-c2ccccc2)c2c(O)cc(O)cc2o1,·,·,–,·
Cc1ccc2cc(CN(C(=O)c3ccco3)c3ccccc3C)c(=O)[nH]c2c1,–,–,–,–
